According to ChEMBL document CHEMBL5154665, “Design, synthesis, biochemical evaluation, radiolabeling and in vivo imaging with high affinity class-IIa histone deacetylase inhibitor for molecular imaging and targeted therapy” (Eur J Med Chem, 2022):

How the values were obtained:
[1] = Inhibition of HDAC class 2b in human HT-29 cells using Boc-Lys-Ac as substrate incubated for 3 hrs by microplate reader assay; format: cell-based; conditions: HT-29, 3 h
[2] = biological target: T1, Protein deacetylase HDAC6 (Homo sapiens, UniProt Q9UBN7); test: Inhibition of recombinant human HDAC6 using fluorogenic substrate by fluorescence microplate reader assay
T1 sequence (Q9UBN7 whole entry): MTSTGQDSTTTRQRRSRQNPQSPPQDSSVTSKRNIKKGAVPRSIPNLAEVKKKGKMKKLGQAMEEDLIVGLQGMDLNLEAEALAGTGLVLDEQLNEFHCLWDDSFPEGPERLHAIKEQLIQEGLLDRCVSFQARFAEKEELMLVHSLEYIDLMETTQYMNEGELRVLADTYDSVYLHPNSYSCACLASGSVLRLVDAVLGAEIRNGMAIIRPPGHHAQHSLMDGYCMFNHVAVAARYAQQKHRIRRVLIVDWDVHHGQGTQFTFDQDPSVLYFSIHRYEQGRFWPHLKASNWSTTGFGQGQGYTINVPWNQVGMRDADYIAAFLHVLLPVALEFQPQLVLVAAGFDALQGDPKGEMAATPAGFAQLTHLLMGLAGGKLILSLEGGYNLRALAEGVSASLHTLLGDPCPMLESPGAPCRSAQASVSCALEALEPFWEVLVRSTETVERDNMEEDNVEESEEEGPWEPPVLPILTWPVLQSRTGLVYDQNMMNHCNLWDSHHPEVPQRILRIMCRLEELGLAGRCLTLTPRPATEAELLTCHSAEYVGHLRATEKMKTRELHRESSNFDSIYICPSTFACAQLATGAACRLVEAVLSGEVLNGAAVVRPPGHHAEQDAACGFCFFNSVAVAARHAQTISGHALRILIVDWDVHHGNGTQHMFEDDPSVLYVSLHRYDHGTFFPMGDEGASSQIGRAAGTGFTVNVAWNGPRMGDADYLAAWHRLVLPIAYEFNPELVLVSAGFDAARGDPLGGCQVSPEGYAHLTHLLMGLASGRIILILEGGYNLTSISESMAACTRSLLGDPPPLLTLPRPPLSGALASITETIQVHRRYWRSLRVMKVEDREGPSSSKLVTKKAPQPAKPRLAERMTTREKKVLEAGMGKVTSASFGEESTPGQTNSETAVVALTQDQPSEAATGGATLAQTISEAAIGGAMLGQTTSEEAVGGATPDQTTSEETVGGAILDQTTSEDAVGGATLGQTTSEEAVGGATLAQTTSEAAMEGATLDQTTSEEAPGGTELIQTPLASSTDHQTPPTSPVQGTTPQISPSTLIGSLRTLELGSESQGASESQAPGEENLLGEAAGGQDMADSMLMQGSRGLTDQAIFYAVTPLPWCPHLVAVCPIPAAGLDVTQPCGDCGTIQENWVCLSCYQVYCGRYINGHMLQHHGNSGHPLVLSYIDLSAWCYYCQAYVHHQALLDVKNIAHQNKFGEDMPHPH
Method in brief: (§1)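 Recombinant human HDAC isoforms were tested at 9 inhibitor dilutions in commercial fluorogenic enzyme kits, per the manufacturer's protocol. For class IIa enzymes, deacetylation of a TFA-lysine substrate lets trypsin release a fluorophore, read on a microplate reader. IC50 came from a nonlinear fit of % HDAC activity inhibition against compound concentration.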

Histone deacetylase 9 = Histone deacetylase 9 (Homo sapiens, UniProt Q9UKV0); test: Inhibition of recombinant human HDAC9 using fluorogenic substrate by fluorescence microplate reader assay; method in brief: as §1
Sequence of Histone deacetylase 9 (Q9UKV0 whole entry): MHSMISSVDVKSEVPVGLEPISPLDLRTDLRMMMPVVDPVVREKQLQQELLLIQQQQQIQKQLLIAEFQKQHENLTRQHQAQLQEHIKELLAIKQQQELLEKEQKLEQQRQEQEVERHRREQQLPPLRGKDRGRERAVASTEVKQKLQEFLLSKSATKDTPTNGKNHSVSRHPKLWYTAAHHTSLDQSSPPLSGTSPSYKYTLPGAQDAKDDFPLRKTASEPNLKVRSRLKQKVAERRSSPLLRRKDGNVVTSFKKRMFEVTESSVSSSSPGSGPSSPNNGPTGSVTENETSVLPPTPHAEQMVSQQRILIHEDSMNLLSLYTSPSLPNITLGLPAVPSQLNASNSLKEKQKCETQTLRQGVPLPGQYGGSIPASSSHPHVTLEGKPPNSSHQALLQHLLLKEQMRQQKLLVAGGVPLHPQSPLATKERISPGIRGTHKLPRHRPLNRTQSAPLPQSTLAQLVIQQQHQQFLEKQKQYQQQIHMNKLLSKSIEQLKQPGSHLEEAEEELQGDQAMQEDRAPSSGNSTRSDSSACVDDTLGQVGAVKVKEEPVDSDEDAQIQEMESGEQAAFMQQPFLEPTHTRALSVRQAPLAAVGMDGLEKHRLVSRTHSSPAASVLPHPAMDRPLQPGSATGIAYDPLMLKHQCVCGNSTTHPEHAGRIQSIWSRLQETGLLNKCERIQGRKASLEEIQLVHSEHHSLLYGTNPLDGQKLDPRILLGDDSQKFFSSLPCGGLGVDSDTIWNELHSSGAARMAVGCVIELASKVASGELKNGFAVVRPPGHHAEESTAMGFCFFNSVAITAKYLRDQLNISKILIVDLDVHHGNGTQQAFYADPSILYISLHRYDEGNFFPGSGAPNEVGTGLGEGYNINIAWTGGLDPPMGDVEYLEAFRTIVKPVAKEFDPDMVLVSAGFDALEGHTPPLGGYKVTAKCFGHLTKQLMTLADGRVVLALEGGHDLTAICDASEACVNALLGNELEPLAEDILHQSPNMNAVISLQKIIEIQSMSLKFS

Histone deacetylase 1 = Histone deacetylase 1 (Homo sapiens, UniProt Q13547); test: Inhibition of recombinant human HDAC1 using fluorogenic substrate by fluorescence microplate reader assay; method in brief: as §1
Sequence of Histone deacetylase 1 (Q13547 whole entry): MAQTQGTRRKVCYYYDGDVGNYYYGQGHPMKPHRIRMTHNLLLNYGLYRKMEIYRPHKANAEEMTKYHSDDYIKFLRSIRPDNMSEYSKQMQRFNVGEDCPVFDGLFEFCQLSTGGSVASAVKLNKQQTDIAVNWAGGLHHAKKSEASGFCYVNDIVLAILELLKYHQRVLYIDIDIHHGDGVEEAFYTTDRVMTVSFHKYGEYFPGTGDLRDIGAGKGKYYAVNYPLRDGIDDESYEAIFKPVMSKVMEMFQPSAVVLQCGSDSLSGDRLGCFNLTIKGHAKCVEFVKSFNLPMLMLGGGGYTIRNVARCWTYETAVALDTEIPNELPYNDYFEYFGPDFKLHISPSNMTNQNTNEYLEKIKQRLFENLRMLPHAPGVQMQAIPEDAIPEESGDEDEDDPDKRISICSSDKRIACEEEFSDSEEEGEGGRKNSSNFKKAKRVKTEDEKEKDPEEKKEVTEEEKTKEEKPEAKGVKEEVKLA

[3] = Inhibition of HDAC class 2a in human HT-29 cells using Boc-Lys-TFA as substrate incubated for 3 hrs by microplate reader assay; format: cell-based; conditions: HT-29, 3 h
[4] = biological target: T2, Polyamine deacetylase HDAC10 (Homo sapiens, UniProt Q969S8); test: Inhibition of recombinant human HDAC10 using fluorogenic substrate by fluorescence microplate reader assay; method in brief: as §1
T2 sequence (Q969S8 whole entry): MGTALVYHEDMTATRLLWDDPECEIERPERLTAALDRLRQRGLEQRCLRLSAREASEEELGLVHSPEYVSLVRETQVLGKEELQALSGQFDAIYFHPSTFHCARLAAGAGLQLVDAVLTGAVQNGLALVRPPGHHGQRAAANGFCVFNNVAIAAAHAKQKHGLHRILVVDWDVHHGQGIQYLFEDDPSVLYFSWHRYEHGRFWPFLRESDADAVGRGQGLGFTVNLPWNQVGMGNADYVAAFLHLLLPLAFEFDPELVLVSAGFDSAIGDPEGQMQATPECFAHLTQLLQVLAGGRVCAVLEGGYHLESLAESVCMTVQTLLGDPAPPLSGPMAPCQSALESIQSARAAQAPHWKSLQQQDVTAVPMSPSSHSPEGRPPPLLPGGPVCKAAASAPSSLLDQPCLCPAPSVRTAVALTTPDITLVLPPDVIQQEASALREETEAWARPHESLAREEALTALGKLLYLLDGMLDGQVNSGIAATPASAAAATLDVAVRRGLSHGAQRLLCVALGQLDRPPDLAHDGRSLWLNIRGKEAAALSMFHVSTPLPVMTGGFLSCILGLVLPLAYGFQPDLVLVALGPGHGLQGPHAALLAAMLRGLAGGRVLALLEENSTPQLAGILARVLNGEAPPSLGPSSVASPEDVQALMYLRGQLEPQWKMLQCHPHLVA

Histone deacetylase 8 = biological target: T3, Histone deacetylase 8 (Homo sapiens, UniProt Q9BY41); test: Inhibition of recombinant human HDAC8 using fluorogenic substrate by fluorescence microplate reader assay; method in brief: as §1
T3 sequence (Q9BY41 whole entry): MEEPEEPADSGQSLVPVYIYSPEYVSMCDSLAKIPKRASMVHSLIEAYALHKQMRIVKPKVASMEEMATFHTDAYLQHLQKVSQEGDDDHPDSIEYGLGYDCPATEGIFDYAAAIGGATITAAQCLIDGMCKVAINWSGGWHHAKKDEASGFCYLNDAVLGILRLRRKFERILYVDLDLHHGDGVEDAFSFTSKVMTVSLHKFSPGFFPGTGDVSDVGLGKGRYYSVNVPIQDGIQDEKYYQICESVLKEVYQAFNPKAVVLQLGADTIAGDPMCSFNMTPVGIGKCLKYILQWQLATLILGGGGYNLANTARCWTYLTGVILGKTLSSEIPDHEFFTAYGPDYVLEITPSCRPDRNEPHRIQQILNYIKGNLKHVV

Histone deacetylase 11 = biological target: T4, Histone deacetylase 11 (Homo sapiens, UniProt Q96DB2); test: Inhibition of recombinant human HDAC11 using fluorogenic substrate by fluorescence microplate reader assay; method in brief: as §1
T4 sequence (Q96DB2 whole entry): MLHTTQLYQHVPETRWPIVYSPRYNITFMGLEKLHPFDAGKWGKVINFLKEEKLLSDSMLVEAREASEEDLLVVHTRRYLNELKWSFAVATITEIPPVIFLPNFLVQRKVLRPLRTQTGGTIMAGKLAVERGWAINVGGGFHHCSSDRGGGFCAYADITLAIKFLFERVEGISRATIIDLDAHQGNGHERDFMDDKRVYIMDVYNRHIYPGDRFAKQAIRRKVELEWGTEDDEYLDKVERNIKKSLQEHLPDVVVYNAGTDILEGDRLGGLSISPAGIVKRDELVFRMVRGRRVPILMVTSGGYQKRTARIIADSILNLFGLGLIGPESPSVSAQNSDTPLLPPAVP

[5] = biological target: Class 1 histone deacetylase (Homo sapiens, UniProt Q13547+O15379+Q92769+Q9BY41); test: Inhibition of HDAC class 1 in human HT-29 cells using Boc-Lys-Ac as substrate incubated for 3 hrs by microplate reader assay; format: cell-based
Histone deacetylase 4 = Histone deacetylase 4 (Homo sapiens, UniProt P56524); test: Inhibition of recombinant human HDAC4 using fluorogenic substrate by fluorescence microplate reader assay; method in brief: as §1
Sequence of Histone deacetylase 4 (P56524 whole entry): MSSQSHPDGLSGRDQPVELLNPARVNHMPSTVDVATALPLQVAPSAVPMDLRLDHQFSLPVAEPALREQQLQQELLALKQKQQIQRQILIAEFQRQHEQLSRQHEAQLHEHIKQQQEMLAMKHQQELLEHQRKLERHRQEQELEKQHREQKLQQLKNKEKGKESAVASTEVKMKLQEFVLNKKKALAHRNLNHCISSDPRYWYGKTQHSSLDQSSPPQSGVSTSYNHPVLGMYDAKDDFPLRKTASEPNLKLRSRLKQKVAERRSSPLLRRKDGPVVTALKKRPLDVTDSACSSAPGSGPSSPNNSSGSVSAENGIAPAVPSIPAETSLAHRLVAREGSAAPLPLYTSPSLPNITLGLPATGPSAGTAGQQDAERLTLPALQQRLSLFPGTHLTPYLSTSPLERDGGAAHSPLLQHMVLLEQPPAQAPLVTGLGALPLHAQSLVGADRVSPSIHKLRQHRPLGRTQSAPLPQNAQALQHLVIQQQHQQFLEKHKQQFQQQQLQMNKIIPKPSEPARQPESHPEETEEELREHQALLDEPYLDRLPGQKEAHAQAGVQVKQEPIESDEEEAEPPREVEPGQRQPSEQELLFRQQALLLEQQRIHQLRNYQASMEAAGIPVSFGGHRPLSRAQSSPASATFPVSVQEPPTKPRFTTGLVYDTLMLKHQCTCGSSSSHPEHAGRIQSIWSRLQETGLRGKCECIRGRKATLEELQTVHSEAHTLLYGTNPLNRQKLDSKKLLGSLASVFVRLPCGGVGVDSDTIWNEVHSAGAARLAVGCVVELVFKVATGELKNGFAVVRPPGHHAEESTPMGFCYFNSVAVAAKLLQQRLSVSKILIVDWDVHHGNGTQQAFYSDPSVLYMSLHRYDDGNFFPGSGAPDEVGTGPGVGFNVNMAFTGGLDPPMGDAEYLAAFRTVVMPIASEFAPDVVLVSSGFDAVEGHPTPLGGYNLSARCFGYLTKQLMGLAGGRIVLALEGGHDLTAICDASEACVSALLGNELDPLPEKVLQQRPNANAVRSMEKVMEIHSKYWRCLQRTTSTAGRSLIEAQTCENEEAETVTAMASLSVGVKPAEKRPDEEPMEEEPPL

Histone deacetylase 3 = Histone deacetylase 3 (Homo sapiens, UniProt O15379); test: Inhibition of recombinant human HDAC3 using fluorogenic substrate by fluorescence microplate reader assay; method in brief: as §1
Sequence of Histone deacetylase 3 (O15379 whole entry): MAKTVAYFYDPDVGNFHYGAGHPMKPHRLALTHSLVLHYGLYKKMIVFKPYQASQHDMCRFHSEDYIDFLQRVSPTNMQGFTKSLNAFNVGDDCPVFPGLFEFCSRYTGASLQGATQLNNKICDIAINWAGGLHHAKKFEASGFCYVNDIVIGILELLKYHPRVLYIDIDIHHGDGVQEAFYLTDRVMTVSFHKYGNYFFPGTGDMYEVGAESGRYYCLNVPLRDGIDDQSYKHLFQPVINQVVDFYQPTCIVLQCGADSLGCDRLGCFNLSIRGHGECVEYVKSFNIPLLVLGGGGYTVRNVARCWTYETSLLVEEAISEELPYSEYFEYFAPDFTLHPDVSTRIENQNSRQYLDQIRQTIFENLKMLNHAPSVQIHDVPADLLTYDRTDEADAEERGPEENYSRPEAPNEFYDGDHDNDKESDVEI

Histone deacetylase 5 = Histone deacetylase 5 (Homo sapiens, UniProt Q9UQL6); test: Inhibition of recombinant human HDAC5 using fluorogenic substrate by fluorescence microplate reader assay; method in brief: as §1
Sequence of Histone deacetylase 5 (Q9UQL6 whole entry): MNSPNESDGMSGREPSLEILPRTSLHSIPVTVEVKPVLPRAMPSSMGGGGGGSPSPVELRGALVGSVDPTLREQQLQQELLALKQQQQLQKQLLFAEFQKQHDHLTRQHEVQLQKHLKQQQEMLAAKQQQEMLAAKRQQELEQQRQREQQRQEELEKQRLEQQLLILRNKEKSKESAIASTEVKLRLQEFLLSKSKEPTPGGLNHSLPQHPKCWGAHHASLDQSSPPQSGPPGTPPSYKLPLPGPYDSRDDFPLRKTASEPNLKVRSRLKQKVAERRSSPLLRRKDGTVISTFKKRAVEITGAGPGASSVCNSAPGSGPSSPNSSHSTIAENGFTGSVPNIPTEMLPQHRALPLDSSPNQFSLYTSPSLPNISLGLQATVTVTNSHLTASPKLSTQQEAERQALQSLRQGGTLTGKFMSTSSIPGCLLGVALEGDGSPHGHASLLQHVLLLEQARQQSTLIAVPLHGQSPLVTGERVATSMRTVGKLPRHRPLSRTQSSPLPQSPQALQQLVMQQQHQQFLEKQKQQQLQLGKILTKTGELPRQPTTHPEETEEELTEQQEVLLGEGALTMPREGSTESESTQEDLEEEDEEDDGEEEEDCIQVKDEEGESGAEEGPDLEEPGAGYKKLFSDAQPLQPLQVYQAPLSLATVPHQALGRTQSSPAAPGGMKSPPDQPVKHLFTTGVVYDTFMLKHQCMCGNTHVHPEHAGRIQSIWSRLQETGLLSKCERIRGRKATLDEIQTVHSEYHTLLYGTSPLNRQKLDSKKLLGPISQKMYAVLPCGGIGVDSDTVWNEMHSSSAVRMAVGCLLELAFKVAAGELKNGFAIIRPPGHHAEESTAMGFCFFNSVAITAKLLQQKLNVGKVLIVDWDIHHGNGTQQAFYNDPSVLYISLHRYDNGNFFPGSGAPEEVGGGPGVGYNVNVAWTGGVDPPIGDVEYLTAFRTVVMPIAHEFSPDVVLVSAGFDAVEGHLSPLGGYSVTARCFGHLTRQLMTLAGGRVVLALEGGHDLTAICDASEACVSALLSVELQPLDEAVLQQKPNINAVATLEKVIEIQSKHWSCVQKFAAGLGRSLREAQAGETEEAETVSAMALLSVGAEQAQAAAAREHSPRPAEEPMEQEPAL

Histone deacetylase 2 = Histone deacetylase 2 (Homo sapiens, UniProt Q92769); test: Inhibition of recombinant human HDAC2 using fluorogenic substrate by fluorescence microplate reader assay; method in brief: as §1
Sequence of Histone deacetylase 2 (Q92769 whole entry): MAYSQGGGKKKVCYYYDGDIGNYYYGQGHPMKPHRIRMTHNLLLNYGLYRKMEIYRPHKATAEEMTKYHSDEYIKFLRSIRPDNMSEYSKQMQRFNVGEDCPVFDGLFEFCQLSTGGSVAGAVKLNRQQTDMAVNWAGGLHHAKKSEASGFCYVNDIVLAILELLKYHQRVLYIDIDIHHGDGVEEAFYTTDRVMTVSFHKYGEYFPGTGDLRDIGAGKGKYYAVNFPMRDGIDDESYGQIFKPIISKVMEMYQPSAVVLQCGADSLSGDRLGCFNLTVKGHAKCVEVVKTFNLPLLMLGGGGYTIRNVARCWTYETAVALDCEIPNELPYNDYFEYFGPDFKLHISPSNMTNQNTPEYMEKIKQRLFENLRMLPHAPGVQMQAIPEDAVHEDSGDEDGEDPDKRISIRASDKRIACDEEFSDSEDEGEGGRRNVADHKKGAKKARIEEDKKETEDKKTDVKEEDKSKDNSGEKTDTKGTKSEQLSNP

Compound | IC50 [1] | IC50 [3] | IC50 [5] | also measured
C[C@H](CN(C)Cc1ccccc1)NC(=O)c1ccc(-c2noc(C(F)(F)F)n2)cc1 | > 15000 nM | 46 nM | > 15000 nM | IC50 [2]: > 600 nM; IC50 (Histone deacetylase 9): 0.9 nM; IC50 (Histone deacetylase 1): > 600 nM; IC50 [4]: > 600 nM; IC50 (Histone deacetylase 8): > 600 nM; IC50 (Histone deacetylase 11): > 600 nM; IC50 (Histone deacetylase 4): 0.08 nM; IC50 (Histone deacetylase 3): > 600 nM; IC50 (Histone deacetylase 5): 1.2 nM; IC50 (Histone deacetylase 2): > 600 nM
CC(C)(CNC(=O)c1ccc(-c2noc(C(F)(F)F)n2)cc1)c1coc(-c2ccccc2)n1 | > 15000 nM | > 5000 nM | > 15000 nM | 
C[C@H](CN(C)Cc1ccccc1)NC(=O)c1ccc(-c2noc(C(F)(F)Cl)n2)cc1 | > 2000 nM | > 2000 nM | > 2000 nM | 
C[C@H](CN(C)Cc1ccc(F)cc1)NC(=O)c1ccc(-c2noc(C(F)(F)F)n2)cc1 | > 15000 nM | 59 nM | > 15000 nM | 
C[C@@H](NC(=O)c1ccc(-c2noc(C(F)(F)F)n2)cc1)C(=O)NCc1ccccc1 | > 15000 nM | 953 nM | > 15000 nM | 
COC[C@@H](NC(=O)c1ccc(-c2noc(C(F)(F)F)n2)cc1)C(=O)NCc1ccc(F)cc1 | > 15000 nM | 233 nM | > 15000 nM | 
C[C@H](CN(C)Cc1ccccc1)NC(=O)c1ccc(-c2noc(C(F)(F)F)n2)nc1 | > 50000 nM | 147 nM | > 50000 nM | 
COC[C@@H](NC(=O)c1ccc(-c2noc(C(F)(F)F)n2)cc1)C(=O)NCc1ccccc1 | > 15000 nM | 537 nM | > 15000 nM | 
CN(Cc1ccccc1)C(=O)C(C)(C)CNC(=O)c1cccc(-c2noc(C(F)(F)F)n2)c1 | > 50000 nM | > 50000 nM | > 50000 nM | 
CC(C)(CNC(=O)c1ccc(-c2noc(C(F)(F)F)n2)cc1)C(=O)NCc1ccccc1 | > 15000 nM | 768 nM | > 15000 nM | 
C[C@H](CN(C)Cc1ccccc1)NC(=O)c1cccc(-c2noc(C(F)(F)F)n2)c1 | > 50000 nM | > 50000 nM | > 50000 nM | 
COC[C@@H](NC(=O)c1ccc(-c2noc(C(F)(F)F)n2)nc1)C(=O)NCc1ccccc1 | > 15000 nM | 1710 nM | > 15000 nM | 
CC(CN(C)Cc1ccccc1)NC(=O)c1ccc(-c2noc(C(F)(F)F)n2)cc1 (stereo unspecified) | > 50000 nM | 395 nM | > 50000 nM | 
CN(Cc1ccccc1)C(=O)CCNC(=O)c1ccc(-c2noc(C(F)(F)F)n2)cc1 | > 15000 nM | 905 nM | > 15000 nM | 
CN(Cc1ccccc1)C(=O)C(C)(C)CNC(=O)c1ccc(-c2noc(C(F)(F)F)n2)cc1 | > 15000 nM | 933 nM | > 15000 nM | 
CN(Cc1ccccc1)C(=O)CCNC(=O)c1cccc(-c2noc(C(F)(F)F)n2)c1 | > 50000 nM | > 50000 nM | > 50000 nM | 
C[C@H](CN(C)Cc1ccccc1)NC(=O)c1ccc(-c2noc(C(F)(F)Br)n2)cc1 | > 5000 nM | > 5000 nM | > 5000 nM | 
